Assays:
[1] = Cmax in C57 mouse at 10 mg/kg, ip; format: ADME, organism-based; parameters: dose 10 mg/kg, route intraperitoneal; conditions: in vivo
Procedure, shortened: (§1)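 Male specific pathogen-free age-matched C57 mice; single 10 mg/kg i.p. dose in 10% EtOH; animals culled at multiple time points; blood by cardiac puncture into EDTA, plasma separated by centrifugation, protein precipitated in MeOH.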

[2] = Cytotoxicity against human NZOV9 cells expressing PI3K p110alpha Y1021C mutant assessed as growth inhibition after 5 days by [3H]-thymidine incorporation assay; format: functional, cell-based
Procedure, shortened: (§2)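 NZB5 (medulloblastoma, wild-type p110α) and NZOV9 (ovarian endometrioid adenocarcinoma, Y1021C p110α) cells cultured with drug for 5 days; proliferation by [³H]-thymidine incorporation at end; IC50 as 50% inhibition versus controls, averaged over at least two determinations.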

Mus musculus [3] = assay: Toxicity in rag1-deficient mouse xenografted with human U87MG cells assessed as mortality without preceding sings of toxicity at 60 mg/kg, ip qd after 14 days relative to control; format: organism-based, U-87MG ATCC; parameters: dose 60 mg/kg, route intraperitoneal; conditions: in vivo, 336 h
[4] = AUC (infinity) in C57 mouse at 10 mg/kg, ip; format: ADME, organism-based; parameters: dose 10 mg/kg, route intraperitoneal, time infinity; conditions: plasma; procedure, shortened: as §1
[5] = Cytotoxicity against human NZB5 cells expressing wild type PI3K p110alpha assessed as growth inhibition after 5 days by [3H]-thymidine incorporation assay; format: functional, cell-based; procedure, shortened: as §2
PI3K p110 beta/p85 alpha = PI3K p110 beta/p85 alpha (Homo sapiens, UniProt P42338); assay: Inhibition of recombinant PI3K p110beta/p85alpha (unknown origin) using phosphotidylinositol as susbstrate after 1 hr by thin layer paper chromatographic analysis in presence of [gamma-33P]ATP; format: protein-complex assay
[6] = molecular target: PI3-kinase p110-alpha/p85-alpha (Homo sapiens, UniProt P42336); assay: Inhibition of recombinant PI3K p110alpha/p85alpha (unknown origin) using phosphotidylinositol as susbstrate after 1 hr by thin layer paper chromatographic analysis in presence of [gamma-33P]ATP; format: protein-complex assay
[7] = molecular target: T1, Phosphatidylinositol 4,5-bisphosphate 3-kinase catalytic subunit alpha isoform (Homo sapiens, UniProt P42336, H1047R); assay: Inhibition of PI3K p110alpha H1047R mutant in human HCT116 cells assessed as inhibition of AKT/PKB phosphorylation at Ser473 incubated for 15 mins prior to insulin stimulation measured after 5 mins by immunoblot analysis; format: cell-based, HCT-116
[8] = Antitumor activity against human U87MG cells xenografted in rag1-deficient mouse assessed as tumor growth inhibition at 60 mg/kg, ip qd measured after 7 days relative to control; conditions: U-87 MG, 168 h, read-out: TGI
Mus musculus [9] = assay: Toxicity in rag1-deficient mouse xenografted with human U87MG cells assessed as body weight loss at 60 mg/kg, ip qd after 14 days relative to control; format: organism-based, U-87MG ATCC; parameters: dose 60 mg/kg, route intraperitoneal; conditions: in vivo, 336 h
[10] = molecular target: PI3-kinase p110-delta/p85-alpha (Homo sapiens, UniProt O00329); assay: Inhibition of recombinant PI3K p110delta/p85alpha (unknown origin) using phosphotidylinositol as susbstrate after 1 hr by thin layer paper chromatographic analysis in presence of [gamma-33P]ATP; format: protein-complex assay
[11] = Tmax in C57 mouse at 10 mg/kg, ip; format: ADME, organism-based; parameters: dose 10 mg/kg, route intraperitoneal; conditions: in vivo; procedure, shortened: as §1
[12] = Half life in C57 mouse at 10 mg/kg, ip; format: ADME, organism-based; parameters: dose 10 mg/kg, route intraperitoneal; conditions: in vivo; procedure, shortened: as §1
[13] = molecular target: T1, Phosphatidylinositol 4,5-bisphosphate 3-kinase catalytic subunit alpha isoform; assay: Inhibition of PI3K p110alpha H1047R mutant in human HCT116 cells assessed as inhibition of AKT/PKB phosphorylation at Thr308 incubated for 15 mins prior to insulin stimulation measured after 5 mins by immunoblot analysis; format: cell-based, HCT-116
Mus musculus [14] = assay: Toxicity in rag1-deficient mouse xenografted with human U87MG cells assessed as body weight loss at 40 mg/kg, ip qd after 14 days relative to control; format: organism-based, U-87MG ATCC; parameters: dose 40 mg/kg, route intraperitoneal; conditions: in vivo, 336 h
Mus musculus [15] = assay: Toxicity in rag1-deficient mouse xenografted with human U87MG cells assessed as mortality at 40 mg/kg, ip qd after 14 days relative to control; format: organism-based, U-87MG ATCC; parameters: dose 40 mg/kg, route intraperitoneal; conditions: in vivo, 336 h
Procedure, shortened: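 Female specific-pathogen-free Rag1−/− mice given 5 × 10⁶ U87MG cells s.c. in PBS on the right flank. Dosing started 3–4 weeks later, once tumors averaged about 8 mm. Drug was given i.p. daily for 14 days at 10 mL/kg as free base, in 10% DMSO, 15% Cremophor EL, 15% EtOH and 60% saline. Bodyweight and tumor volume were recorded every 2–3 days.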

[16] = Antitumor activity against human U87MG cells xenografted in rag1-deficient mouse assessed as tumor growth inhibition at 40 mg/kg, ip qd measured after 7 days relative to control; conditions: U-87 MG, 168 h, read-out: TGI
[17] = Aqueous solubility of the compound in water by HPLC analysis; format: physicochemical
Procedure, shortened: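 Solid mixed with water to make 2 mM, sonicated 15 min, centrifuged; supernatant diluted 2-fold, recentrifuged, analysed by C18 HPLC (acetonitrile/45 mM ammonium formate pH 3.5 gradient); peak area compared with DMSO standard.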

[18] = Antitumor activity against human U87MG cells xenografted in rag1-deficient mouse assessed as tumor growth inhibition at 15 mg/kg, ip qd measured after 7 days relative to control; conditions: U-87 MG, 168 h, read-out: TGI
Mus musculus [19] = assay: Toxicity in rag1-deficient mouse xenografted with human U87MG cells assessed as body weight loss at 15 mg/kg, ip qd after 14 days relative to control; format: organism-based, U-87MG ATCC; parameters: dose 15 mg/kg, route intraperitoneal; conditions: in vivo, 336 h

Sequence of PI3K p110 beta/p85 alpha (P27986 whole entry): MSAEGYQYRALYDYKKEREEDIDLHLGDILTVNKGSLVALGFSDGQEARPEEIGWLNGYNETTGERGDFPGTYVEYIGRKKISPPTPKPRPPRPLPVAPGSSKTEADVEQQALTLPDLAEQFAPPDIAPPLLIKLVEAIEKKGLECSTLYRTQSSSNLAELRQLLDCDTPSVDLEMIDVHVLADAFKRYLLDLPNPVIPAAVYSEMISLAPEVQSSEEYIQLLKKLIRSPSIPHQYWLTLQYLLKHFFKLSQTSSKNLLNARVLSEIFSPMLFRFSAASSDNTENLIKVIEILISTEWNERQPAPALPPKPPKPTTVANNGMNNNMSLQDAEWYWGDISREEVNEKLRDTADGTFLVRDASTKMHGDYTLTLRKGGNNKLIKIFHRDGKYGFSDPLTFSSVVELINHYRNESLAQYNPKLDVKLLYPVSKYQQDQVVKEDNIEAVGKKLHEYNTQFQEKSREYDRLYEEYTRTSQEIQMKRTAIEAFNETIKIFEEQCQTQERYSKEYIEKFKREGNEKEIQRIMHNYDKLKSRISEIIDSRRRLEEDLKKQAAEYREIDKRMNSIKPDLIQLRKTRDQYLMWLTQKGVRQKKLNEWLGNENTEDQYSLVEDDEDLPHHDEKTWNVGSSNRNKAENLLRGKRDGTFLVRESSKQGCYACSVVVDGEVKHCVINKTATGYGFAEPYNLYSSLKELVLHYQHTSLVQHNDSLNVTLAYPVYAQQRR
Sequence of PI3K p110 beta/p85 alpha (P42338 whole entry): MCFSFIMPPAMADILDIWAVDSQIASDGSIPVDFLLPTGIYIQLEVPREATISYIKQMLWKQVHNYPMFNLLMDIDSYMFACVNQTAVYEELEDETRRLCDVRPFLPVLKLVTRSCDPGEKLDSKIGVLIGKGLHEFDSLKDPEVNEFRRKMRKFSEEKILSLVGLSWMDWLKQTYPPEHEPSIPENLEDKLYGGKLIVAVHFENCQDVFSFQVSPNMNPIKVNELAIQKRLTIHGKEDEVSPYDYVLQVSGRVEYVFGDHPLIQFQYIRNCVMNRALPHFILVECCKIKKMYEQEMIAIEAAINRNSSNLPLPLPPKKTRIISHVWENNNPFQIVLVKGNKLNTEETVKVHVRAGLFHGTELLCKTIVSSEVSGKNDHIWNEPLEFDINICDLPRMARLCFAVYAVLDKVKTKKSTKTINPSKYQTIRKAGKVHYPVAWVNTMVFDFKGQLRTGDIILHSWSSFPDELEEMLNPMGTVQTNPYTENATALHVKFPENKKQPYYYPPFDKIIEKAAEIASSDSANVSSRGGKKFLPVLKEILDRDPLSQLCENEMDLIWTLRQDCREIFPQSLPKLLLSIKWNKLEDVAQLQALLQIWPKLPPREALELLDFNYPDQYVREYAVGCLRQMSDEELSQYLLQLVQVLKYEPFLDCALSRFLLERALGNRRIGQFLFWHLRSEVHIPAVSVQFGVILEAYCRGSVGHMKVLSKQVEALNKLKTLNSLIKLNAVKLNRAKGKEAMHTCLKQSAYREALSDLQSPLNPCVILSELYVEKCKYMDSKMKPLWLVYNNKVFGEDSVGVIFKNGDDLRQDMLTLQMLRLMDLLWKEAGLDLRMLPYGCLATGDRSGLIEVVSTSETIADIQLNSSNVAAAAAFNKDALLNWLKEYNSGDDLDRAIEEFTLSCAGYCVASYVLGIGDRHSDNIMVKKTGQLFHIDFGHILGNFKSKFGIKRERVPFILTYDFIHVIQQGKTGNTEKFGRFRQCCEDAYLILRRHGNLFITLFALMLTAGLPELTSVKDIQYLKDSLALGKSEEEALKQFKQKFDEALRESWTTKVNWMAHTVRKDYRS
Sequence of PI3-kinase p110-alpha/p85-alpha (P27986 whole entry, canonical isoform): as the sequence (P27986 whole entry) above
Sequence of PI3-kinase p110-alpha/p85-alpha (P42336 whole entry, canonical isoform): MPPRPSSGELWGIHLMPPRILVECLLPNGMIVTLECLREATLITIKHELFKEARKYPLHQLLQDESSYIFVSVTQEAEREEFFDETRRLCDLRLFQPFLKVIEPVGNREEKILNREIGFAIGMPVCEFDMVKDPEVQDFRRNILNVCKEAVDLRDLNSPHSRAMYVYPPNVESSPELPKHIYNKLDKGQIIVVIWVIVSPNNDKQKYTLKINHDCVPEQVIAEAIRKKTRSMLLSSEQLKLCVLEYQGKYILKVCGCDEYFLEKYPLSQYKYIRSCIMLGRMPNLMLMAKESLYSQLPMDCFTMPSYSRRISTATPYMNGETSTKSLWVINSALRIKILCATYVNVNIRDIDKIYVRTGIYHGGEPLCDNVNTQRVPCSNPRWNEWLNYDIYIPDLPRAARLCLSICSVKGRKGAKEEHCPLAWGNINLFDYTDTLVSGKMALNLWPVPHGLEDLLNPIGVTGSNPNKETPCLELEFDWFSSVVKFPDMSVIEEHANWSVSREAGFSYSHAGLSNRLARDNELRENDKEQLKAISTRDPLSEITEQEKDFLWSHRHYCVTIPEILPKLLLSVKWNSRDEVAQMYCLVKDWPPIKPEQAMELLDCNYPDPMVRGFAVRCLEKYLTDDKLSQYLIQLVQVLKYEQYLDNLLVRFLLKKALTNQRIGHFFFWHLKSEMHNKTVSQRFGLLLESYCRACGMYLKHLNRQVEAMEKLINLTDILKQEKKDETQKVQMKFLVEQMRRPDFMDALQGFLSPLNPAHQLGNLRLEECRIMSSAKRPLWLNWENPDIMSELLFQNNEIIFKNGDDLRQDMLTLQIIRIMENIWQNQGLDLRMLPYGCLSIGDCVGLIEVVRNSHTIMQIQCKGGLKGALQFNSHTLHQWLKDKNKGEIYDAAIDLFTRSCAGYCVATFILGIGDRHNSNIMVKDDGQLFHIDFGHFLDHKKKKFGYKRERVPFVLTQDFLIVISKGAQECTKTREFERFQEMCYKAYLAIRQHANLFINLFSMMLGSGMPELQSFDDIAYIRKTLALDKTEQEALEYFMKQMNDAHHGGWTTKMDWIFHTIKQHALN
Sequence of PI3-kinase p110-delta/p85-alpha (P27986 whole entry): as the sequence (P27986 whole entry) above
Sequence of PI3-kinase p110-delta/p85-alpha (O00329 whole entry): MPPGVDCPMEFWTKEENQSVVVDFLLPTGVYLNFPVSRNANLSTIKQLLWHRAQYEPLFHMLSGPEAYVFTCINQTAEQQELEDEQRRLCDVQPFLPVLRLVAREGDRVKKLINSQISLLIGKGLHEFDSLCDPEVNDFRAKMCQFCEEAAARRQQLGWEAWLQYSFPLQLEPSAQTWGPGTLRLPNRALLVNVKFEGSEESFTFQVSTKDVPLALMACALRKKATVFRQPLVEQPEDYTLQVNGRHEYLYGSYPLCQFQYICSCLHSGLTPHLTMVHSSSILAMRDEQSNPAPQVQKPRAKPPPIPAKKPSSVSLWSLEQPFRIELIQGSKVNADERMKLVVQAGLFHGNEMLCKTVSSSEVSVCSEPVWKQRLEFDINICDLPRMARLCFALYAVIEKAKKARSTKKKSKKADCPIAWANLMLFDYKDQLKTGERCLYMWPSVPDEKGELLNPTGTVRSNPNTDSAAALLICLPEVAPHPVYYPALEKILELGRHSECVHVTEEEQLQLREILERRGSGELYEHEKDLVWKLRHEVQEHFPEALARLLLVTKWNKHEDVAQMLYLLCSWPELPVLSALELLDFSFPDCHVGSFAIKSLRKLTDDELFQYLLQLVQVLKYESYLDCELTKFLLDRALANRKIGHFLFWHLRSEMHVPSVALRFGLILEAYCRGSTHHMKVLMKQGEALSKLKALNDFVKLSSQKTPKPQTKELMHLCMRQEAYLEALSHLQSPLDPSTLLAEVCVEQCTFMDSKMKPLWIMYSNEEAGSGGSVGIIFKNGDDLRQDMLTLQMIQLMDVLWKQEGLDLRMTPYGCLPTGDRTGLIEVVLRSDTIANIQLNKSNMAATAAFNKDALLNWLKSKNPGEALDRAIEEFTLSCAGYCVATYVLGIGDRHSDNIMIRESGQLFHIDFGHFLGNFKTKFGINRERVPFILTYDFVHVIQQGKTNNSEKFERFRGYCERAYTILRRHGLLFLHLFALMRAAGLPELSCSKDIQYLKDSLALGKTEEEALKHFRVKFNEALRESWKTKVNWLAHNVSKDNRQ
T1 sequence (P42336 whole entry H1047R, canonical isoform): as the sequence (P42336 whole entry, canonical isoform) above, with H1047R counted along it

SMILES: CN(C)CCCOc1cccc2c1nc(C(F)F)n2-c1nc(N2CCOCC2)nc(N2CCOCC2)n1
- Cmax [1]: 1940 nM
- IC50 [2]: 40 nM
- Activity (Mus musculus [3]): Toxic
- AUC(0-inf) [4]: 2.59 µM·h
- IC50 [5]: 170 nM
- IC50 (PI3K p110 beta/p85 alpha): 7.3 nM
- IC50 [6]: 11 nM
- IC50 [7]: 36 nM
- inhibition in vivo at 60 mg/kg [8]: 56.3%
- Activity (Mus musculus [9]): 5%
- IC50 [10]: 4.5 nM
- Tmax [11]: 15 min
- half-life [12]: 93.6 min
- IC50 [13]: 74 nM

SMILES: OCC(O)COc1cccc2c1nc(C(F)F)n2-c1nc(N2CCOCC2)nc(N2CCOCC2)n1 (stereo not given)
- IC50 [2]: 25 nM
- IC50 [5]: 26 nM
- IC50 (PI3K p110 beta/p85 alpha): 24 nM
- IC50 [6]: 12 nM
- IC50 [10]: 4.7 nM

SMILES: FC(F)c1nc2ccccc2n1-c1nc(N2CCOCC2)nc(N2CCOCC2)n1 [ZSTK-474]
- Activity (Mus musculus [14]): 19%
- Activity (Mus musculus [15]): Toxic
- inhibition in vivo at 40 mg/kg [16]: 67.6%

SMILES: NCCCOc1cccc2c1nc(C(F)F)n2-c1nc(N2CCOCC2)nc(N2CCOCC2)n1
- IC50 [2]: 9 nM
- IC50 [5]: 32 nM
- IC50 (PI3K p110 beta/p85 alpha): 75 nM
- IC50 [6]: 28 nM
- IC50 [10]: 28 nM

SMILES: CN(C)CC(O)COc1cccc2c1nc(C(F)F)n2-c1nc(N2CCOCC2)nc(N2CCOCC2)n1 (stereo not given)
- IC50 [2]: 110 nM
- IC50 [5]: 330 nM
- IC50 (PI3K p110 beta/p85 alpha): 30 nM
- IC50 [6]: 33 nM
- IC50 [10]: 13 nM

SMILES: OCCOc1cccc2c1nc(C(F)F)n2-c1nc(N2CCOCC2)nc(N2CCOCC2)n1
- IC50 [2]: 60 nM
- IC50 [5]: 60 nM
- IC50 (PI3K p110 beta/p85 alpha): 16 nM
- IC50 [6]: 5.3 nM
- IC50 [10]: 2.6 nM

SMILES: FC(F)c1nc2c(OCCN3CCOCC3)cccc2n1-c1nc(N2CCOCC2)nc(N2CCOCC2)n1
- IC50 [2]: 71 nM
- IC50 [5]: 105 nM
- IC50 (PI3K p110 beta/p85 alpha): 150 nM
- IC50 [6]: 130 nM
- IC50 [10]: 53 nM

SMILES: CN(C)CCOc1cccc2c1nc(C(F)F)n2-c1nc(N2CCOCC2)nc(N2CCOCC2)n1
- IC50 [2]: 150 nM
- IC50 [5]: 450 nM
- IC50 (PI3K p110 beta/p85 alpha): 105 nM
- IC50 [6]: 35 nM
- IC50 [10]: 19 nM

SMILES: CN(C)CCC(=O)Nc1cccc2c1nc(C(F)F)n2-c1nc(N2CCOCC2)nc(N2CCOCC2)n1
- IC50 [2]: 140 nM
- IC50 [5]: 290 nM
- IC50 (PI3K p110 beta/p85 alpha): 1260 nM
- IC50 [6]: 486 nM
- IC50 [10]: 112 nM

SMILES: CN(C)CCCOc1cccc2c1nc(C(F)F)n2-c1nc(N2CCOCC2)nc(N2CCOCC2)n1.Cl
- solubility [17]: 25 mg/mL

SMILES: CN(C)CC(=O)Nc1cccc2c1nc(C(F)F)n2-c1nc(N2CCOCC2)nc(N2CCOCC2)n1
- IC50 [2]: 50 nM
- IC50 [5]: 50 nM
- IC50 (PI3K p110 beta/p85 alpha): 1040 nM
- IC50 [6]: 379 nM
- IC50 [10]: 99 nM

SMILES: NCCC(=O)Nc1cccc2c1nc(C(F)F)n2-c1nc(N2CCOCC2)nc(N2CCOCC2)n1
- IC50 [2]: 120 nM
- IC50 [5]: 440 nM
- IC50 (PI3K p110 beta/p85 alpha): 3010 nM
- IC50 [6]: 855 nM
- IC50 [10]: 210 nM

SMILES: CN(C)CCNc1cccc2c1nc(C(F)F)n2-c1nc(N2CCOCC2)nc(N2CCOCC2)n1
- IC50 [2]: 110 nM
- IC50 [5]: 200 nM
- IC50 (PI3K p110 beta/p85 alpha): 73 nM
- IC50 [6]: 174 nM
- IC50 [10]: 15 nM

SMILES: NCC(=O)Nc1cccc2c1nc(C(F)F)n2-c1nc(N2CCOCC2)nc(N2CCOCC2)n1
- IC50 [2]: 60 nM
- IC50 [5]: 140 nM
- IC50 (PI3K p110 beta/p85 alpha): 740 nM
- IC50 [6]: 119 nM
- IC50 [10]: 52 nM

SMILES: Cn1c(=O)n(-c2ccc(C(C)(C)C#N)cc2)c2c3cc(-c4cnc5ccccc5c4)ccc3ncc21 [DACTOLISIB]
- inhibition in vivo at 15 mg/kg [18]: 60.3%
- Activity (Mus musculus [19]): 5%

SMILES: FC(F)c1nc2c(OCCCN3CCOCC3)cccc2n1-c1nc(N2CCOCC2)nc(N2CCOCC2)n1
- IC50 [2]: 30 nM
- IC50 [5]: 60 nM
- IC50 (PI3K p110 beta/p85 alpha): 76 nM
- IC50 [6]: 29 nM
- IC50 [10]: 18 nM

SMILES: OCCCOc1cccc2c1nc(C(F)F)n2-c1nc(N2CCOCC2)nc(N2CCOCC2)n1
- IC50 [2]: 18 nM
- IC50 [5]: 71 nM
- IC50 (PI3K p110 beta/p85 alpha): 170 nM
- IC50 [6]: 10 nM
- IC50 [10]: 22 nM

SMILES: O=C(O)COc1cccc2c1nc(C(F)F)n2-c1nc(N2CCOCC2)nc(N2CCOCC2)n1
- IC50 [2]: 3400 nM
- IC50 [5]: 8500 nM
- IC50 (PI3K p110 beta/p85 alpha): 274 nM
- IC50 [6]: 52 nM
- IC50 [10]: 39 nM

SMILES: NCCOc1cccc2c1nc(C(F)F)n2-c1nc(N2CCOCC2)nc(N2CCOCC2)n1
- IC50 [2]: 22 nM
- IC50 [5]: 52 nM
- IC50 (PI3K p110 beta/p85 alpha): 130 nM
- IC50 [6]: 17 nM
- IC50 [10]: 20 nM

SMILES: OC(COc1cccc2c1nc(C(F)F)n2-c1nc(N2CCOCC2)nc(N2CCOCC2)n1)CN1CCOCC1 (stereo not given)
- IC50 [2]: 25 nM
- IC50 [5]: 54 nM
- IC50 (PI3K p110 beta/p85 alpha): 53 nM
- IC50 [6]: 41 nM
- IC50 [10]: 5.5 nM
